We go through four compounds from ChEMBL document CHEMBL4364256, “Design, synthesis and biological evaluation of antimicrobial diarylimine and -amine compounds targeting the interaction between the bacterial NusB and NusE proteins” (Eur J Med Chem, 2019).

Values after ≈ are worked out from the molar mass of the structure shown.

Series [1] deals with Staphylococcus aureus. Put plainly: Antimicrobial activity against CA-methicillin-resistant Staphylococcus aureus W48 ST217 incubated for 20 hrs by microdilution method. The settings on record: W48 ST217, 20 h. A general note: Broth dilution looks for growth in wells or tubes with falling amounts of substance.
The subject of series [2] is Staphylococcus aureus. As to the kind of experiment: Antimicrobial activity against CA-methicillin-resistant Staphylococcus aureus W47 ST30 incubated for 20 hrs by microdilution method. The series is classed as functional. The following applies: W47 ST30, 20 h. A digest of the protocol: (§1)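 MIC determined by microdilution following Clinical & Laboratory Standards Institute (CLSI) guidelines, read in µg/mL, against a panel of hospital- and community-acquired MRSA strains.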

Series [3] has as its system Streptococcus agalactiae. As to the kind of experiment: Antimicrobial activity against Streptococcus agalactiae ATCC 12386 incubated for 20 hrs by microdilution method. The settings on record: ATCC 12386, 20 h. Type of series: functional. The procedure, abridged:
(§2)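 Broth microdilution MIC testing done following CLSI guidelines.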

Series [4] has as its system Pseudomonas aeruginosa. Put plainly: Antimicrobial activity against Pseudomonas aeruginosa ATCC 27853 incubated for 20 hrs by microdilution method. Type of series: functional. The following applies: ATCC 27853, 20 h. A digest of the protocol: as §2
In series [5] the test system is Acinetobacter baumannii. Put plainly: Antimicrobial activity against Acinetobacter baumannii ATCC 19606 incubated for 20 hrs by microdilution method. Type of series: functional. The settings on record: ATCC 19606 = CIP 70.34 = JCM 6841, 20 h. The procedure, abridged:
as §2

Series [6] relates to Staphylococcus aureus. As to the kind of experiment: Antimicrobial activity against Staphylococcus aureus HA W235 ST5 incubated for 20 hrs by microdilution method. The series is classed as functional. The settings on record: HA W235 ST5, 20 h. The procedure, abridged: as §1
The test system of series [7] is Staphylococcus aureus. Put plainly: microbe, parasite or virus in culture. The settings on record: ATCC 25923, 20 h.
Series [8] in a line: Antimicrobial activity against Staphylococcus saprophyticus ATCC 15305 incubated for 20 hrs by microdilution method. Type of series: functional, Staphylococcus saprophyticus subsp. saprophyticus. The following applies: ATCC 15305, 20 h. A digest of the protocol: as §2
A short description of series [9]: microbe, parasite or virus in culture. The following applies: Enterobacter cloacae, ATCC 13047, 20 h.
In series [10] the test system is Staphylococcus aureus. As to the kind of experiment: Antimicrobial activity against Staphylococcus aureus ST239 incubated for 20 hrs by microdilution method. Type of series: functional. The following applies: CN79, 20 h. The procedure, abridged:
as §1

Series [11] relates to Staphylococcus aureus. Put plainly: Antimicrobial activity against CA-methicillin-resistant Staphylococcus aureus W46 ST59 incubated for 20 hrs by microdilution method. The settings on record: W46 ST59, 20 h.
The test system of series [12] is Enterococcus casseliflavus. Put plainly: Antimicrobial activity against Enterococcus casseliflavus ATCC 25788 incubated for 20 hrs by microdilution method. The series is classed as functional. The settings on record: ATCC 25788, 20 h. The procedure, abridged:
as §2

For series [13], the system named is Staphylococcus aureus. Put plainly: Antimicrobial activity against Staphylococcus aureus ST22 11B086169 incubated for 20 hrs by microdilution method. The settings on record: ST22 11B086169, 20 h. Type of series: functional. The procedure, abridged: as §1
Series [14] relates to Staphylococcus epidermidis. As to the kind of experiment: Antimicrobial activity against Staphylococcus epidermidis ATCC 12228 incubated for 20 hrs by microdilution method. The following applies: ATCC 12228, 20 h. Type of series: functional. The procedure, abridged: as §2
In series [15] the test system is Staphylococcus aureus. Put plainly: microbe, parasite or virus in culture. The settings on record: ATCC 29213, 20 h.
The test system of series [16] is Staphylococcus aureus. As to the kind of experiment: Antimicrobial activity against Staphylococcus aureus USA300/ST8 incubated for 20 hrs by microdilution method. The settings on record: USA300 ST8, 20 h.
Series [17] relates to Streptococcus pneumoniae. Put plainly: Antimicrobial activity against Streptococcus pneumoniae ATCC 49619 incubated for 20 hrs by microdilution method. Type of series: functional. The following applies: ATCC 49619, 20 h. The procedure, abridged: as §2
Series [18] concerns Staphylococcus aureus. Put plainly: Antimicrobial activity against CA-methicillin-resistant Staphylococcus aureus W4 ST338 incubated for 20 hrs by microdilution method. The following applies: W4 ST338, 20 h. Type of series: functional. A digest of the protocol: as §1
The test system of series [19] is Staphylococcus aureus. Put plainly: Antimicrobial activity against Staphylococcus aureus ATCC BAA43 incubated for 20 hrs by microdilution method. Type of series: functional. The settings on record: ATCC BAA43, 20 h. A digest of the protocol: as §1
The test system of series [20] is Staphylococcus aureus. Put plainly: Antimicrobial activity against CA-methicillin-resistant Staphylococcus aureus W45 ST59 incubated for 20 hrs by microdilution method. The following applies: W45 ST59, 20 h.
In series [21] the test system is Staphylococcus aureus. As to the kind of experiment: Antimicrobial activity against Staphylococcus aureus ATCC BAA44 incubated for 20 hrs by microdilution method. Type of series: functional. The following applies: ATCC BAA44, 20 h. The procedure, abridged: as §1
Series [22] has as its system Staphylococcus aureus. Put plainly: Antimicrobial activity against Staphylococcus aureus HA W231 ST45 incubated for 20 hrs by microdilution method. The settings on record: HA W231 ST45, 20 h. Type of series: functional. A digest of the protocol: as §1
The subject of series [23] is Streptococcus pyogenes. As to the kind of experiment: Antimicrobial activity against Streptococcus pyogenes ATCC 19615 incubated for 20 hrs by microdilution method. The series is classed as functional. The settings on record: ATCC 19615, 20 h. The procedure, abridged:
as §2

For series [24], the system named is Enterococcus faecium. As to the kind of experiment: Antimicrobial activity against Enterococcus faecium ATCC 19433 incubated for 20 hrs by microdilution method. The series is classed as functional. The following applies: ATCC 19433, 20 h. A digest of the protocol:
as §2

Series [25] has as its system Bacillus subtilis. Put plainly: Inhibition of N-terminal LgBiT-fused Bacillus subtilis NusB expressed in Escherichia coli BL21(DE3)pLysS interaction with C- terminal SmBiT-fused Bacillus subtilis NusE expressed in Escherichia coli BL21(DE3)pLysS at 100 uM preincubated for 10 mins followed by NusE addition and measured after 10 mins by nano-glo luciferase assay relative to control. A digest of the protocol: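 NusB and NusE were mixed 1:1 at 1 µM in PBS, with compound at 100 µM. The read-out was percent inhibition of the NusB-NusE interaction.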

A short description of series [26]: Therapeutic index, ratio of CC50 for human HaCaT cells to 1/2 times MIC for Staphylococcus aureus ATCC 25923. The series is classed as toxicity. The settings on record: read-out: TI.
Series [27] can be described thus: Cytotoxicity against human A549 cells assessed as reduction in cell viability after 48 to 72 hrs by MTT assay. Type of series: cell-based.
Series [28] can be described thus: Cytotoxicity against human HaCaT cells assessed as reduction in cell viability after 48 to 72 hrs by MTT assay. The series is classed as cell-based. In general terms: Tetrazolium assays rely on reduction of a dye to a coloured formazan, in cell work by metabolically active cells.
The nature of series [29]: Therapeutic index, ratio of CC50 for human A549 cells to 1/2 times MIC for Staphylococcus aureus ATCC 25923. The following applies: read-out: TI. The series is classed as toxicity.

On to `Cc1onc(-c2ccccc2)c1C(=O)N[C@@H]1C(=O)N2[C@@H]1SC(C)(C)[C@@H]2C(=O)O` [OXACILLIN], for which the MIC in [1] is 64 µg/mL (≈ 159 µM); in series [2], 4 µg/mL (≈ 9.96 µM); in series [3], 0.5 µg/mL (≈ 1.25 µM); in [4], over 256 µg/mL; in series [5], over 256 µg/mL; in [6], over 256 µg/mL. Moreover, the MIC in [7] was 0.5 to 1 µg/mL (≈ 1.25 to 2.49 µM); in series [8], 1 µg/mL (≈ 2.49 µM); in series [9], over 256 µg/mL; in series [10], over 256 µg/mL; in [11], 8 µg/mL (≈ 19.9 µM); in series [12], 32 µg/mL (≈ 79.7 µM). For the same compound, the MIC in series [13] stood at 64 µg/mL (≈ 159 µM); in series [14], 0.25 µg/mL (≈ 0.623 µM); in series [15] it was 0.25 µg/mL (≈ 0.623 µM); in series [16], 32 µg/mL (≈ 79.7 µM); in series [17], 2 µg/mL (≈ 4.98 µM); in series [18], 0.5 µg/mL (≈ 1.25 µM). The MIC in series [19] was over 256 µg/mL; in series [20], 8 µg/mL (≈ 19.9 µM); in series [21], over 256 µg/mL; in [22], 4 µg/mL (≈ 9.96 µM); in [23], 0.0625 µg/mL (≈ 0.156 µM); in series [24] it was 16 µg/mL (≈ 39.9 µM).
For the compound `O=[N+]([O-])c1ccc(O)c(/C=N/c2ccccc2Cl)c1`, the MIC was over 256 µg/mL in [4]; 256 µg/mL (≈ 925 µM) in series [5]; 2 µg/mL (≈ 7.23 µM) in series [7]; over 256 µg/mL in series [9]; 16 µg/mL (≈ 57.8 µM) in series [15]; 64 µg/mL (≈ 231 µM) in series [17]. This compound had an MIC in [24] of over 256 µg/mL. Further, the inhibition (commonly the change of the read-out against control, counted positive when it falls) in [25] turned out to be 45.7%. Moreover, the selectivity ratio amounted to 96 in series [26] and 119 in [29]. Moreover, the CC50 (in general, the concentration giving 50% cytotoxicity) was 432 µM in series [27] and 347 µM in [28].
Turning to `O=[N+]([O-])c1ccc(O)c(CNc2ccccc2C(F)(F)F)c1`, the MIC in series [1] was 2 µg/mL (≈ 6.41 µM); in series [2], 4 µg/mL (≈ 12.8 µM); in series [3], 16 µg/mL (≈ 51.2 µM); in series [4], over 256 µg/mL; in series [5], 128 µg/mL (≈ 410 µM); in series [6], 2 µg/mL (≈ 6.41 µM). Besides, the MIC in [7] came to 2 µg/mL (≈ 6.41 µM); in [8], 4 µg/mL (≈ 12.8 µM); in series [9], 256 µg/mL (≈ 820 µM); in series [10], 4 µg/mL (≈ 12.8 µM); in series [11], 2 µg/mL (≈ 6.41 µM); in series [12], 64 µg/mL (≈ 205 µM). Further, the MIC in [13] came to 4 µg/mL (≈ 12.8 µM); in [14], 2 µg/mL (≈ 6.41 µM); in [15], 2 µg/mL (≈ 6.41 µM); in series [16] it was 2 µg/mL (≈ 6.41 µM); in [17] it was 8 µg/mL (≈ 25.6 µM); in [18], 2 µg/mL (≈ 6.41 µM). In addition, the MIC in [19] was 4 µg/mL (≈ 12.8 µM); in series [20], 4 µg/mL (≈ 12.8 µM); in series [21], 4 µg/mL (≈ 12.8 µM); in series [22], 4 µg/mL (≈ 12.8 µM); in series [23], 16 µg/mL (≈ 51.2 µM); in [24], 8 µg/mL (≈ 25.6 µM). Besides, the inhibition in series [25] was found to be 61.5%. Also, the selectivity ratio in [26] and in series [29] was 6 in each case. For the same compound, the CC50 amounted to 20 µM in series [27] and 18.3 µM in [28].
As to `CN[C@H](CC(C)C)C(=O)N[C@H]1C(=O)N[C@@H](CC(N)=O)C(=O)N[C@H]2C(=O)N[C@H]3C(=O)N[C@H](C(=O)N[C@H](C(=O)O)c4cc(O)cc(O)c4-c4cc3ccc4O)[C@H](O)c3ccc(c(Cl)c3)Oc3cc2cc(c3O[C@@H]2O[C@H](CO)[C@@H](O)[C@H](O)[C@H]2O[C@H]2C[C@](C)(N)[C@H](O)[C@H](C)O2)Oc2ccc(cc2Cl)[C@H]1O` [VANCOMYCIN], the MIC in series [3] is 0.5 µg/mL (≈ 0.345 µM); in series [4], over 256 µg/mL; in series [5], over 256 µg/mL; in series [7] it was 1 to 2 µg/mL (≈ 0.69 to 1.38 µM); in series [8], 1 µg/mL (≈ 0.69 µM); in [9], over 256 µg/mL. Also, the values for the MIC in series [12] and in series [17] were 4 µg/mL (≈ 2.76 µM) and 0.5 µg/mL (≈ 0.345 µM), respectively.
